Assay [1] addresses T1, Cannabinoid receptor 2 (Rattus norvegicus, UniProt Q9QZN9).
T1 sequence (Q9QZN9 whole entry): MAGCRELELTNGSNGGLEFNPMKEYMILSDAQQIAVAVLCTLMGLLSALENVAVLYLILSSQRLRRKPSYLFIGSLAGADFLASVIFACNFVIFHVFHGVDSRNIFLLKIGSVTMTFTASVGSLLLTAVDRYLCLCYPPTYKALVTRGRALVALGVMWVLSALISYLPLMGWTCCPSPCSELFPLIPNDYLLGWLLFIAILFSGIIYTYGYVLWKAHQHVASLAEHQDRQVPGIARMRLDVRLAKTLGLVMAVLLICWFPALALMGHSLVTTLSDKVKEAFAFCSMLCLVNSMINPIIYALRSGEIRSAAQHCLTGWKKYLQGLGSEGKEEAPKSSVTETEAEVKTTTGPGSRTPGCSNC
As to the kind of experiment: Displacement of [3H]CP-55940 from Sprague-Dawley rat spleen CB2 receptor after 60 mins by scintillation counting analysis. Put shortly: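 Competed against 0.5 nM [³H]CP-55,940 using 1 nM–10 μM compound for 60 min at 30 °C. Bound ligand collected on GF/C filters and counted. Ki from IC50 by Cheng-Prusoff; mean SEM of n = 4.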

In assay [2] the target is T2, Cannabinoid receptor 1 (Homo sapiens, UniProt P21554). As to the kind of experiment: Displacement of [3H]CP-55940 from human CB1 receptor expressed in CHO cell membrane after 90 mins by scintillation counting analysis. Format: cell membranes. The method in brief: (§1)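 Membranes from CHO cells stably expressing human CB₁ (G418-maintained), suspended in 50 mM Tris-HCl, 0.5% BSA, 5 mM MgCl₂, 2.5 mM EDTA, pH 7.4. Displacement of 0.5 nM [³H]CP-55,940 by 1 nM–10 μM compound, 90 min, 30 °C. Filtration on GF/C, scintillation counting. Cheng-Prusoff Ki, LIGAND fitting; mean SEM, n = 4.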

Assay [3] addresses T3, Cannabinoid receptor 2 (Homo sapiens, UniProt P34972). The assay can be described thus: Inverse agonist activity at human CB2 receptor expressed in CHO cell membrane assessed as increase in forskolin-stimulated cAMP production at 1 uM by scintillation counting analysis relative to WIN55212-2. Put shortly: (§2)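 Whole hCB₂ CHO cells (1 × 10⁶/assay) in HEPES-buffered saline with glucose, pH 7.4, preincubated 10 min at 37 °C with 0.5 mM Ro 20-1724. Compound at 1 or 10 μM with 1 μM forskolin. Stopped with cold 6% TCA, ether-extracted; cAMP measured by [³H]cAMP competition binding with adrenal binding protein. Expressed as % increase versus WIN 55,212-2 (set −100%); n = 4.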

In assay [4] the target is Cannabinoid receptor 1 (Rattus norvegicus, UniProt P20272). As to the kind of experiment: Displacement of [3H]CP-55940 from Sprague-Dawley rat brain CB1 receptor after 90 mins by scintillation counting analysis. Put shortly: (§3)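 Competition with [³H]CP-55,940 (1.0 nM stated in rat CB₁ section; 0.5 nM in general protocol) against 1 nM–10 μM compound, 90 min at 30 °C. GF/C filtration, scintillation counting. Ki via Cheng-Prusoff; mean SEM, n = 4.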

In assay [5] the target is Cannabinoid receptor 1 (Rattus norvegicus) (UniProt P20272). The assay can be described thus: Displacement of [3H]CP-55940 from Sprague-Dawley rat brain CB1 receptor at > 10 uM after 90 mins by scintillation counting analysis. The method in brief:
as §3

The species entered for the next assay is Homo sapiens. As to the kind of experiment: Selectivity index, ratio of Ki for human CB1 receptor to Ki for human CB2 receptor.
Assay [6] addresses T3, Cannabinoid receptor 2. The assay can be described thus: Displacement of [3H]CP-55940 from human CB2 receptor expressed in CHO cell membrane after 60 mins by scintillation counting analysis. It counts as cell membranes. Put shortly: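 Human CB₂-expressing CHO cell membranes in 50 mM Tris-HCl, 0.5% BSA, 5 mM MgCl₂, 1 mM EDTA, pH 7.4. Binding of 0.5 nM [³H]CP-55,940 competed with 1 nM–10 μM compound for 60 min at 30 °C, then GF/C filtration and scintillation counting. Ki by Cheng-Prusoff from IC50; mean SEM of n = 4.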

For assay [7], the target named is T2, Cannabinoid receptor 1. As to the kind of experiment: Displacement of [3H]CP-55940 from human CB1 receptor expressed in CHO cell membrane at > 10 uM after 90 mins by scintillation counting analysis. It counts as cell membranes. The method in brief: as §1
Assay [8] deals with T3, Cannabinoid receptor 2. The assay can be described thus: Inverse agonist activity at human CB2 receptor expressed in CHO cell membrane assessed as increase in forskolin-stimulated cAMP production at 10 uM by scintillation counting analysis relative to WIN55212-2. The method in brief:
as §2

From ChEMBL document CHEMBL2380310, “Discovery of 7-oxopyrazolo[1,5-a]pyrimidine-6-carboxamides as potent and selective CB(2) cannabinoid receptor inverse agonists” (J Med Chem, 2013) come the findings set out here.

pKi: −log10 of the molar value.

T2 sequence (P21554 whole entry): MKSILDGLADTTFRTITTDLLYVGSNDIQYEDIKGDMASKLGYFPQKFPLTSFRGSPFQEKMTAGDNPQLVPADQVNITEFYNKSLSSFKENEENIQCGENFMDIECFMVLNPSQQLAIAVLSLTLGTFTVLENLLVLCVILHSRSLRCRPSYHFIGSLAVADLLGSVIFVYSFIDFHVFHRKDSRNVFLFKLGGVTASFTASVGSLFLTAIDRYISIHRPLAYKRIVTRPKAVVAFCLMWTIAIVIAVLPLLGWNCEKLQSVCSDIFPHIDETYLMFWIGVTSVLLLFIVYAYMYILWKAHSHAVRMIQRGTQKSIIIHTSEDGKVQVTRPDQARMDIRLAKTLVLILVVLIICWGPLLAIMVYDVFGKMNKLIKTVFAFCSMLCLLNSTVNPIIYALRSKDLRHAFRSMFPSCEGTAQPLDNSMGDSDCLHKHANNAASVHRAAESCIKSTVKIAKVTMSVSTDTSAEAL
Cannabinoid receptor 1 (Rattus norvegicus, UniProt P20272), sequence (P20272 whole entry): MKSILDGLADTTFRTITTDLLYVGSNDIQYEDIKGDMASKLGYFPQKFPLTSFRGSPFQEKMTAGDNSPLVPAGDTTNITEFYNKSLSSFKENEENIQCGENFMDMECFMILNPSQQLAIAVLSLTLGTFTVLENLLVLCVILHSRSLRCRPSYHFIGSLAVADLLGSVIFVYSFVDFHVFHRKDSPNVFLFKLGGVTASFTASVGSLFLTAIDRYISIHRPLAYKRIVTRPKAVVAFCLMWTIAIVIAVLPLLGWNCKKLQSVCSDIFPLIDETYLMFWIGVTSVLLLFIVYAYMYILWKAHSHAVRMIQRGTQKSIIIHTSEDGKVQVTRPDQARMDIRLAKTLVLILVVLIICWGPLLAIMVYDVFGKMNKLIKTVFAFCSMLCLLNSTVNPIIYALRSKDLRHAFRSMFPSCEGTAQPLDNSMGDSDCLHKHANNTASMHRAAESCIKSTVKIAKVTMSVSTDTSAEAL
Cannabinoid receptor 1 (Rattus norvegicus), sequence (P20272 whole entry): as above
T3 sequence (P34972 whole entry): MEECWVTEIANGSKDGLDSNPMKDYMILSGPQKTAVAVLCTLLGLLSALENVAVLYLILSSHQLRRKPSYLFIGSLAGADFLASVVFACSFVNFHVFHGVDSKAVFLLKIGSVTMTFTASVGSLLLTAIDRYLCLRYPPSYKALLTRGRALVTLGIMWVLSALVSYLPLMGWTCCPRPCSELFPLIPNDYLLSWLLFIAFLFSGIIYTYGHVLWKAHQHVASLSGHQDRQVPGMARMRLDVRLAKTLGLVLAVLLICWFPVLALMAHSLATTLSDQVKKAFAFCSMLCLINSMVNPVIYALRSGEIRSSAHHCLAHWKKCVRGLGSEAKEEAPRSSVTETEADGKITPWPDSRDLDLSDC

With `CCCCCn1cc(C(=O)NC23CC4CC(CC(C4)C2)C3)c(=O)n2nc(C)c(Br)c12`, the pKi at Cannabinoid receptor 2 [1] was 6.57; at Cannabinoid receptor 1 [2], below 5.00; at Cannabinoid receptor 1 [4] it was below 5.00; at Cannabinoid receptor 2 [6] it was 6.66. Besides, the Activity on Cannabinoid receptor 2 [3] was 32%; in assay [5], 1%; on Cannabinoid receptor 1 [7], 1%; at Cannabinoid receptor 2 [8] it was 48%. Also, the Ratio Ki in the assay filed under Homo sapiens is above 45.

As to `CCCCCn1cc(C(=O)NC23CC4CC(CC(C4)C2)C3)c(=O)n2nc(C)c(-c3ccccc3)c12`, the negative logarithm of the Ki (pKi) on Cannabinoid receptor 2 [1] is 6.67; at Cannabinoid receptor 1 [2], below 5.00; on Cannabinoid receptor 1 [4] it was below 5.00; on Cannabinoid receptor 2 [6], 6.74. Moreover, the Activity on Cannabinoid receptor 2 [3] worked out at 34%; in [5], 15%; on Cannabinoid receptor 1 [7], 15%; at Cannabinoid receptor 2 [8], 51%. For the same molecule, the Ratio Ki in the assay listed under Homo sapiens is above 55.

`CCCCCn1cc(C(=O)NC2CCCCC2)c(=O)n2nc(-c3ccccc3Cl)cc12`: the pKi on Cannabinoid receptor 2 [1] was 7.28; at Cannabinoid receptor 1 [2], below 5.00; on Cannabinoid receptor 1 [4] it was below 5.00; at Cannabinoid receptor 2 [6], 7.33. In addition, the Activity at Cannabinoid receptor 2 [3] came out at 37%; in assay [5] it was 40%; at Cannabinoid receptor 1 [7], 34%; on Cannabinoid receptor 2 [8] it was 55%. Moreover, the Ratio Ki in the assay listed under Homo sapiens is above 212.

In the case of `CCCCCn1cc(C(=O)NC2CCCCC2)c(=O)n2nc(-c3ccc(Cl)cc3Cl)cc12`, the negative logarithm of the Ki (pKi) was 7.22 at Cannabinoid receptor 2 [1], below 5.00 at Cannabinoid receptor 1 [2], below 5.00 on Cannabinoid receptor 1 [4] and 7.28 at Cannabinoid receptor 2 [6]. For the same molecule, the Activity on Cannabinoid receptor 2 [3] was 45%; in [5], 47%; at Cannabinoid receptor 1 [7], 38%; at Cannabinoid receptor 2 [8], 65%. The Ratio Ki in the assay listed under Homo sapiens is above 192.

As to `CCCCCn1cc(C(=O)NC2CCCCCC2)c(=O)n2nc(-c3ccco3)cc12`, the negative logarithm of the Ki (pKi) at Cannabinoid receptor 2 [1] is 8.14; on Cannabinoid receptor 1 [2], below 5.00; on Cannabinoid receptor 1 [4] it was below 5.00; on Cannabinoid receptor 2 [6], 8.18. The Activity on Cannabinoid receptor 2 [3] came out at 42%; in [5] it was 20%; on Cannabinoid receptor 1 [7] it was 16%; on Cannabinoid receptor 2 [8], 88%. In addition, the Ratio Ki in the assay filed under Homo sapiens was above 1520.

As for `CCCCCn1cc(C(=O)NC2CCCCC2)c(=O)n2nc(-c3ccc(C)cc3)cc12`, the pKi on Cannabinoid receptor 2 [1] was 7.21; at Cannabinoid receptor 1 [2] it was below 5.00; on Cannabinoid receptor 1 [4] it was below 5.00; at Cannabinoid receptor 2 [6], 7.24. In addition, the Activity came to 63% on Cannabinoid receptor 2 [3], 25% in assay [5], 20% on Cannabinoid receptor 1 [7] and 93% at Cannabinoid receptor 2 [8]. Moreover, the Ratio Ki in the assay filed under Homo sapiens was above 175.

Take `CCCCCn1cc(C(=O)NC2CCCCC2)c(=O)n2nc(-c3ccc(Cl)cc3)cc12`: the negative logarithm of the Ki (pKi) was 7.24 at Cannabinoid receptor 2 [1], below 5.00 at Cannabinoid receptor 1 [2], below 5.00 on Cannabinoid receptor 1 [4] and 7.26 at Cannabinoid receptor 2 [6]. Moreover, the Activity at Cannabinoid receptor 2 [3] was found to be 79%; in assay [5], 8%; on Cannabinoid receptor 1 [7], 15%; at Cannabinoid receptor 2 [8], 94%. Also, in the assay filed under Homo sapiens, the Ratio Ki is above 181.

`CCCCCn1cc(C(=O)NC23CC4CC(CC(C4)C2)C3)c(=O)n2nc(-c3ccc(Cl)cc3Cl)cc12`: the pKi was 7.46 at Cannabinoid receptor 2 [1], below 5.00 on Cannabinoid receptor 1 [2], below 5.00 at Cannabinoid receptor 1 [4] and 7.52 on Cannabinoid receptor 2 [6]. Further, the Activity at Cannabinoid receptor 2 [3] came to 87%; in assay [5], 40%; on Cannabinoid receptor 1 [7], 37%; at Cannabinoid receptor 2 [8], 112%. Besides, the Ratio Ki in the assay filed under Homo sapiens is above 333.

Turning to `CCCCCn1cc(C(=O)NC2CCCCC2)c(=O)n2nc(-c3ccco3)cc12`, the pKi on Cannabinoid receptor 2 [1] is 7.98; at Cannabinoid receptor 1 [2], below 5.00; at Cannabinoid receptor 1 [4] it was below 5.00; on Cannabinoid receptor 2 [6], 8.02. The Activity on Cannabinoid receptor 2 [3] turned out to be 73%; in [5], 30%; at Cannabinoid receptor 1 [7], 21%; at Cannabinoid receptor 2 [8] it was 103%. Moreover, the Ratio Ki in the assay filed under Homo sapiens was above 1050.
